Published values from different studies.
Compare with care: the assays were run in different laboratories.
Target: Maternal embryonic leucine zipper kinase (MELK, Homo sapiens, UniProt Q14680)

Cc1ncc([N+](=O)[O-])n1C(=NO)c1ccccc1C(F)(F)F
inhibition (enzyme activity; inhibitor; 10 µM): 13.9%

CCN(CC)c1ccc(C2=NNC(=O)CC2C)cc1[N+](=O)[O-] (centres unmarked)
remaining activity (enzyme activity; inhibitor; 10 µM): 92%

CC(=O)Nc1c(C(C)=O)c(=O)n(C)c2nc(-c3ccc(Cl)cc3Cl)c(-c3ccc(Cl)cc3)cc12
remaining binding (cell-free assay; competition with immobilised ligand; 1 µM): 100%

CNC(=O)c1cc(Oc2ccc(NC(=O)Nc3ccc(Cl)c(C(F)(F)F)c3)cc2)ccn1
inhibition (enzyme activity; inhibitor; 10 µM): 13%

COc1cc2ncnc(Nc3ccc(Oc4ccccc4)cc3C)c2cc1OC
inhibition (enzyme activity; inhibitor; 1 µM): 0%

CC/C(=N\NC(=O)NCc1cccc(O)c1)c1ccc(O)c(C)c1O
inhibition (enzyme activity; inhibitor; 0.1 µM): 0.7%

CCC(=O)N[C@H]1CC[C@@H](C(=O)N(C)c2ccc(-c3nc4ccccc4o3)cc2)C1
remaining binding (cell-free assay; competition with immobilised ligand; 1 µM): 94%

O=C1NC(=O)c2cc(Nc3ccc(F)cc3)c(Nc3ccc(F)cc3)cc21
remaining signal (cell-free assay; 0.5 µM): 92%

CCN1CCN(Cc2ccc(NC(=O)c3ccc(C)c(/C=C/c4cnc5[nH]ccc5c4OC)c3)cc2C(F)(F)F)CC1
inhibition (target engagement in cells; inhibitor; chemoproteomics; A-375; 50 nM): -10.4%

COc1cc(Cl)c(C(=O)N[C@@H](CN[C@H]2CC[C@@H](N)CC2)Cc2ccc(C#N)cc2)cc1-c1ccc(CN[C@H](C)c2ccc(C)cc2)o1
remaining activity (enzyme activity; inhibitor; 1 µM): 98%

Cc1sc(C(=O)NC2COC2)cc1-n1cc(NC(=O)Nc2c(F)cccc2Cl)cn1
remaining activity (enzyme activity; inhibitor; 10 µM): 103%

FC(F)(F)Oc1cccc(-c2cnc3ccc(-c4ccncc4)nn23)c1
activity vs control (enzyme activity; inhibitor; radiometric; 1 µM): 84%

C[C@H](c1cccc(C#N)c1)n1cc(Cl)cc(C(N)=O)c1=N
remaining binding (cell-free assay; competition with immobilised ligand; 1 µM): 74%

CN(c1ncccc1CNc1nc(Nc2ccc3c(c2)CC(=O)N3)ncc1C(F)(F)F)S(C)(=O)=O
inhibition (enzyme activity; inhibitor; 1 µM): 90.4%

Nc1nc(Nc2ccccc2)sc1C(=O)c1c(F)cccc1F
remaining activity (enzyme activity; inhibitor; 10 µM): 47%

Oc1cccc(-c2nc(N3CCOCC3)c3oc4ncccc4c3n2)c1
remaining activity (enzyme activity; inhibitor; 10 µM): 104%

CC(C)(C)c1nc2c(s1)c1nc(N)ncc1c1ccc(NS(=O)(=O)c3c(F)cccc3F)c(F)c12
remaining activity (enzyme activity; inhibitor; radiometric; 1 µM): 41%

Cc1cc(NC(=O)c2cccc3cc(-c4cccc5[nH]nc(N)c45)ccc23)ccc1F
activity vs control (enzyme activity; inhibitor; 0.1 µM): 93%

CCOC(=O)c1cc2cc(-c3cc(C(=O)NCc4ccc(C(=O)O)cc4)nn3C)ccc2[nH]1
remaining binding (cell-free assay; competition with immobilised ligand; 0.1 µM): 100%

N#CCCc1ccc2c(c1)-c1[nH]c3ccc([N+](=O)[O-])cc3c1CC(=O)N2
remaining signal (cell-free assay; 0.5 µM): 88.6%

COc1cc(Nc2cnc(C#N)c(O[C@H](C)CN(C)C)n2)ncc1-c1cnn(C)c1
remaining activity (enzyme activity; inhibitor; radiometric; 1 µM): 109%

Clc1ccc(Nc2nnc(Cc3ccncc3)c3ccccc23)cc1
remaining signal (cell-free assay; 0.5 µM): 83.7%

Cc1ccc(NC(=O)c2ccc(C)c(C(F)(F)F)c2)cc1C#Cc1nn(C2CCC(O)CC2)c2ncnc(N)c12 (centres unmarked)
remaining signal (cell-free assay; 10 µM): 23%

Cc1ccc(Nc2nccc(N(C)c3ccc4c(C)n(C)nc4c3)n2)cc1S(N)(=O)=O
inhibition (enzyme activity; inhibitor; 10 µM): 16%

COc1cc(-c2cn(C3CCc4c(F)cccc4N(CC(F)(F)F)C3=O)nn2)ccc1-n1cnc(C)c1 (centres unmarked)
remaining binding (cell-free assay; competition with immobilised ligand; 1 µM): 100%

CCN(CC)CCNC(=O)c1c(C)[nH]c(/C=C2\C(=O)Nc3ccc(F)cc32)c1C
inhibition (enzyme activity; inhibitor; 0.3 µM): 53%

CN(C)CC#Cc1ccc(OCCCc2sc(N3CCc4cccc(C(=O)Nc5nc6ccccc6s5)c4C3)nc2C(=O)O)c(F)c1
remaining binding (cell-free assay; competition with immobilised ligand; 1 µM): 78%

C#Cc1cccc(Nc2ncnc3cc(OCCOC)c(OCCOC)cc23)c1
remaining signal (cell-free assay; 0.5 µM): 88.6%

C[C@H](c1ccnc(Nc2nc3ccc(-c4cc(N(C)C)ncn4)cc3[nH]2)c1)N1CCN(C(=O)CC(F)(F)F)CC1
remaining binding (cell-free assay; competition with immobilised ligand; 0.1 µM): 100%

CC(C)(O)[C@H]1CC[C@H](Nc2ccc3ncc(-c4cccc(C(F)(F)F)c4)n3n2)CC1
remaining activity (enzyme activity; inhibitor; 1 µM): 86.3%

CC(C)(C)c1nc2c3cc[nH]c(=O)c3c3cc(F)ccc3c2[nH]1
remaining signal (cell-free assay; 0.5 µM): 5.23%

CO[C@@H](C)c1c(Nc2ccc([C@@H](N(C)C(=O)C3CCS(=O)(=O)CC3)C(F)(F)F)cc2)cnc2cc(Cl)nn12
remaining binding (cell-free assay; competition with immobilised ligand; 1 µM): 52%
